CHOP UPR activ: apoptotic UPR (CHOP) activation | activation, % at 10 µM | 0.34% of 330,000 active | AID 449763 | CHO-CHOP luciferase reporter, luminescence; percent of tunicamycin response over DMSO baseline;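 active = at 10 µM dose, activation of 40% or more, normalized to positive control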;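 also: 100% = tunicamycin at 10 µg/mL and 0% = DMSO alone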
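measured by = luciferase luminescence | assay system = CHO-CHOP cells, stable luciferase reporter of PERK-eIF2a-CHOP signalling | amount = 500 reporter cells seeded per well | timing = 6 h compound exposure at 37 °C after overnight seeding | controls = positive tunicamycin 10 µg/mL, negative DMSO alone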
Lipid droplet: hepatic lipid droplet formation modulation | AML12 mouse hepatocytes, oleate lipid droplets, BODIPY imaging | inhibition, % at 6.5 µM | 0.4% of 240,000 active | AID 1656;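 active = lipid droplet intensity inhibited by at least 50%, with more than 500 cells counted; inconclusive = wells with under 300 cells, treated as cytotoxic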
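material = mouse AML12 hepatocyte cell line, fixed after treatment | also added = 100 µM oleic acid challenge | doses = compound at 6.5 µM only | schedule = overnight exposure | technique = Image-based BODIPY and DAPI two-channel analysis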
UPR XBP1 act: activators of adaptive arm of unfolded protein response (XBP1). CHO-XBP1 luciferase reporter, IRE1-XBP1 UPR activation, luminescence; percent of tunicamycin response, DMSO as zero. activation, % at 20 µM. 0.33% of 330,000 active;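 active = versus positive control, 20 µM dose yields 30% or more activation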;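 also: 100% = tunicamycin at 10 µg/mL and 0% = DMSO only wells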
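Material: CHO-XBP1 cells stably carrying IRE1-XBP1-driven luciferase reporter / Amount: 1000 cells per well / Compound: 20 µM, 1% DMSO / Times: 6 h treatment, 37 °C / Detection: luciferase luminescence / Measure: % activation of reporter signal versus tunicamycin and DMSO controls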
TMEM16A act: activators or potentiators of mouse TMEM16A chloride channel. 0.3% of 340,000 active. Q8BHY3. B-score at 10 µM. AID 623877. HEK293 TMEM16A/YFP-H148Q/I152L, iodide quench fluorescence; active compounds read low;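 active = fluorescence-ratio B-score plate-corrected deviation score at least 3 library SD below zero, with starting fluorescence score within 5 deviations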;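 also: channel opened by trigger with iodide after compound preincubation; score built on the fluorescence ratio of max minus min over baseline; more negative score means more quench and so TMEM16A activation or potentiation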
Target sequence (Q8BHY3 whole entry, looked up): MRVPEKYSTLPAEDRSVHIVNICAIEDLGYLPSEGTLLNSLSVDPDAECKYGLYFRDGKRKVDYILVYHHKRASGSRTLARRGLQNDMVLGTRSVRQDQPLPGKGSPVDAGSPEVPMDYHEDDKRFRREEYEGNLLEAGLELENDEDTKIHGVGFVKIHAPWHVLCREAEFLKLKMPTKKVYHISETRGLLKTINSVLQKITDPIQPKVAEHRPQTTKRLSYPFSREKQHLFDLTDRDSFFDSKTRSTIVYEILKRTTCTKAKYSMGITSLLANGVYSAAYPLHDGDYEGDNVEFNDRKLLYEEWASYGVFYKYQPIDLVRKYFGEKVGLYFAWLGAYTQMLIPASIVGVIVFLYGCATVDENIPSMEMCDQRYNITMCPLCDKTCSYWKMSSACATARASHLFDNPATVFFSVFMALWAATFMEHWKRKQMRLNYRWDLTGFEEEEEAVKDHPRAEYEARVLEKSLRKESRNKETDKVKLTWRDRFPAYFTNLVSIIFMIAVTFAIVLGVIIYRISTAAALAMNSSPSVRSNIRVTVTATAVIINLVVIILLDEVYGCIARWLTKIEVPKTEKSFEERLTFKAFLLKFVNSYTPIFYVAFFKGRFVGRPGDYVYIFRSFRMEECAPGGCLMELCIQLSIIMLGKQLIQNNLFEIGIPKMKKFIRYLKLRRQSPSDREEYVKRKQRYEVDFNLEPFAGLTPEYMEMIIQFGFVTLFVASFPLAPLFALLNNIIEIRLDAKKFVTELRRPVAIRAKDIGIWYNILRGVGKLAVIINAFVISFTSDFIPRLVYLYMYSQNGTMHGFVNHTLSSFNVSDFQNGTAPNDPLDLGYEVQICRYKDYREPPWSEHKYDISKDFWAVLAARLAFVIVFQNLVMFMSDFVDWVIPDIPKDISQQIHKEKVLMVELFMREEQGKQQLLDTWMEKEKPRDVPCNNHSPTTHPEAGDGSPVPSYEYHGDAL
TMEM16A inh: inhibitors of mouse TMEM16A calcium-activated chloride channel; Q8BHY3; HEK293 TMEM16A/YFP iodide influx fluorescence, ionomycin; normalized B-score (activity score, 25-100; higher = stronger inhibition) at 10 µM; 1.2% of 310,000 active; AID 588511;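 active = ratio plate-corrected score three or more library SD toward inhibition, starting fluorescence score within five deviations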;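 also: score derived from kinetic fluorescence span divided by baseline fluorescence per well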
CHOP inh: blocks CHOP induction under ER stress; CHO-K1 CHOP-promoter luciferase, tunicamycin-induced, 15-18 h; inhibition, % at 10 µM; 3.8% of 220,000 active;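 active = compounds that reduced the stress-induced luciferase reporter signal by more than about 70% of percent inhibition, limit read from the data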;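 also: 0% = tunicamycin plus vehicle and 100% = wells without tunicamycin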
CHOP inh conf: confirmation of CHOP induction inhibitors. 45% of 2,100 active. CHO-CHOP promoter luciferase reporter, tunicamycin-induced, luminescence. inhibition, % at 10 µM. shares compounds with CHOP inh;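 active = mean of three repeat readings of reporter signal inhibition above a set limit, cut at about 70% in these data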;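 also: 0% = tunicamycin plus vehicle and 100% = wells lacking tunicamycin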
UPR CHOP confirm: apoptotic UPR (CHOP) activation, confirmed; CHO-CHOP cells, CHOP-luciferase reporter luminescence; percent of tunicamycin response, DMSO as zero; AID 463112; shares compounds with CHOP UPR activ; activation, % at 10 µM; 64% of 1,000 active; in the data active = activation above about 33%;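 also: 0% = DMSO wells and 100% = tunicamycin 10 µg/mL wells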
XBP1 UPR conf: adaptive UPR (XBP1) activation, confirmed; 63% of 1,000 active; CHO-XBP1 IRE1-XBP1 luciferase reporter, luminescence; shares compounds with UPR XBP1 act; activation, % at 20 µM;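 active = reporter signal at least 30% of the positive control's activation in two or more of four replicate wells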;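 also: plate controls were DMSO negative control for no effect and tunicamycin 10 µg/mL positive control for full effect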
* marks the source's active call; other numbers are inactive results; i = inactive; u = inconclusive; x = no result given; ! = a repeat was not active. Only some compounds are listed: those with a hit (about 4.2% of all), similar ones and a draw of the others.

SMILES	CHOP UPR activ	Lipid droplet	UPR XBP1 act	TMEM16A act	TMEM16A inh	CHOP inh	UPR CHOP confirm	others
Cc1c(CCN)ccc2c1[nH]c1ccccc12	4	-10	-1	i	i	1	x
CCN(CC)c1ccc(C=C2C(=O)NC(=S)NC2=O)cc1	222*	0	0	i	i	-11	135*
O=C1NC(=O)N(c2ccccc2)C(=O)/C1=C/C=C/c1ccco1	62*	-4	-5	i	i	-15	256*
CC1(C)C[C@H]2C=C(C=O)[C@]3(C=O)C[C@]3(C)[C@H]2C1	-9	u	-9	i	100*	109*	x	CHOP inh conf=128*
Cc1ccc(C[n+]2c(-c3ccc(C)cc3)cc(-c3ccc(C)cc3)cc2-c2ccc(C)cc2)cc1	77*	x	42*	i	100*	x	238*	XBP1 UPR conf=19
CCCCCCn1c(O)c(C=NC2CCCCC2N)c(=O)[nH]c1=O (stereo unspecified)	-1	x	30*	x	i	68	x	XBP1 UPR conf=14
CCCN(CCC)[C@H]1CCc2c(F)ccc(O)c2C1	x	x	x	x	x	-4	x
O=C1NC(=O)N(Cc2ccccc2Cl)C(=O)/C1=C/c1cccs1	52*	13	47*	i	i	106*	50*	CHOP inh conf=-30;XBP1 UPR conf=74*
CCCCCCn1c(=O)c(C(=O)Nc2ncccc2C)c(O)c2ccccc21	61*	0	36*	i	i	x	27
O=C1NC(=O)N(Cc2ccc(F)cc2)C(=O)/C1=C\c1ccoc1	0	4	2	i	i	-52	x
CN(C)c1ccc(C=C2C(=O)NC(=S)NC2=O)cc1	x	x	x	i	x	x	x
CCCC[C@@H](C)C[C@@H](C)C(=O)N(C)[C@@H](CC(C)C)C(=O)N[C@H](C(=O)N(C)[C@H](C(=O)N1C[C@@H](O)C[C@H]1C(=O)N1C(=O)C=C[C@@H]1C)C(C)C)C(C)OC(C)=O (stereo partly specified)	73*	x	51*	x	x	x	46*	XBP1 UPR conf=74*
O=C(c1cc2c(s1)CCCCCC2)N1CCC2(CC1)OCCO2	2	9	-3	i	i	67	x
O=C1NC(=O)N(Cc2ccc(F)cc2)C(=O)/C1=C/c1cccs1	8	12	39*	i	i	55	x	XBP1 UPR conf=40*
O=C1NC(=O)N(Cc2ccccc2)C(=O)/C1=C\C=C\c1ccco1	161*	-1	-1	i	i	91*	186*
c1ccc(-n2ccnc2)cc1	0	-9	-4	i	i	x	x
C=C1C(=O)O[C@H]2C[C@@H](C)[C@@H]3C=CC(=O)[C@@]3(C)C[C@H]12	7	-35	-6	x	i	105*	x	CHOP inh conf=90*
CN1CCC(N(C)c2ccc(C(N)=O)cc2[N+](=O)[O-])CC1	-1	-6	0	i	i	x	x
C=C1C(=O)O[C@@H]2C[C@@H](C)[C@@H]3C4OC4C(=O)[C@@]3(C)[C@@H](O)[C@H]12 (stereo partly specified)	-5	-2	-8	i	i	107*	x	CHOP inh conf=110*
O=c1[nH]c(O)c(/C=C2/C=CC(c3cc(Cl)ccc3Cl)=N2)c(=O)[nH]1	13	0	68*	i	i	103*	x	CHOP inh conf=46;XBP1 UPR conf=111*
Cc1cccc(N2CCN(Cc3ccc4c(c3)OCO4)CC2)c1C	-1	-1	-6	i	i	x	x
COc1ccc2c(c[n+](C)c3c4cc5c(cc4ccc23)OCO5)c1OC	x	x	x	x	x	-25	x
Cc1cc(OC(=O)c2cccs2)c2c3c(c(=O)oc2c1)CCCC3	-2	-19	0	i	i	18	x
COc1ccc(N2C(=O)/C(=C/c3ccc(C)o3)C(=O)NC2=S)cc1	433*	3	-1	i	x	x	-9
O=C1CC=C2C3CC4N(CCC45c4cc(O)c(O)cc4N1C25)CC3=CCBr (stereo unspecified)	x	x	x	i	x	x	x
SMILES	CHOP UPR activ	Lipid droplet	UPR XBP1 act	TMEM16A act	TMEM16A inh	CHOP inh	UPR CHOP confirm	others
CCc1ccc(N2C(=O)NC(=O)/C(=C\c3cccn3CCOc3ccc(C(C)C)cc3)C2=O)cc1	23	3	51*	i	i	87*	x	XBP1 UPR conf=41*
NC(N)=N/N=C/c1ccc(N(c2ccccc2)c2ccccc2)cc1	74*	-7	62*	i	i	x	31	XBP1 UPR conf=3
O=C1NC(=O)C(=Cc2cn(CCOc3ccc4c(c3)OCO4)c3ccccc23)C(=O)N1	11	-6	31*	i	i	99*	x	CHOP inh conf=-13;XBP1 UPR conf=79*
Cc1cc(NC(=O)CCl)no1	-1	-30	0	i	i	-3	x
CN1C[C@H](CO)C[C@@H]2c3cccc4[nH]cc(c34)C[C@H]21	0	-5	-2	i	i	x	x
CNc1ccc2oc(C[C@H]3O[C@@]4(CC[C@H]3C)O[C@H]([C@H](C)C(=O)c3ccc[nH]3)[C@H](C)C[C@H]4C)nc2c1C(=O)O	7	-82	26	-37*	100*	106*!	x	CHOP inh conf=129*
COc1ccc(NC2=NCC(C)S2)cc1 (stereo unspecified)	2	-4	2	i	i	9	x
C[C@@H]1O[C@H](C[N+](C)(C)C)CS1	x	x	x	x	x	-9	x
C=C1C(=O)O[C@H]2[C@H]1[C@H](OC(=O)CC(=O)O[C@@H]1C[C@@H](C)[C@@H]3C=CC(=O)[C@@]3(C)[C@H]3OC(=O)C(=C)[C@H]13)C[C@@H](C)[C@H]1C=CC(=O)[C@]12C	6	22	-2	i	i	-40	x
CN1C(=O)NC(=O)/C(=C\C=C\c2ccccc2[N+](=O)[O-])C1=O	203*	-2	-6	x	25*	99*	263*	CHOP inh conf=-27
CC1Cc2cc3c(cc2C(c2ccc(N)cc2)=NN1)OCO3 (stereo unspecified)	x	x	x	x	x	-20	x
O=C(COc1ccc2ccccc2c1)N1CCN(Cc2c[nH]c3ccccc23)CC1	76*	-23	20	i	i	-149	43*
O=C(Cc1ccccc1)N1CCN(Cc2cccnc2)CC1	-1	22	-2	i	i	-16	x
COC(=O)C1C(O)CC2CCC1N2C (stereo unspecified)	0	x	0	i	x	x	x
N#CC(C#N)=NNc1ccc(S(N)(=O)=O)cc1	0	16	-1	i	i	-20	x

High-throughput results: PubChem, several laboratories
